Source: ChEMBL document CHEMBL1138835, “Inhibitors of multiple mutants of Plasmodium falciparum dihydrofolate reductase and their antimalarial activities” (J Med Chem, 2004)

Experiments:
[1] = biological target: Bifunctional dihydrofolate reductase-thymidylate synthase (Plasmodium falciparum K1) (UniProt P13922); assay: Ratio of binding affinity for mutant (N51I+C59R+S108N) to that of wild type dihydrofolate reductase
In short: (§1)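 Each ratio is Ki for the mutant PfDHFR divided by Ki for wild-type PfDHFR. The recombinant enzymes were expressed in E. coli BL21(DE3)pLysS and purified on methotrexate-Sepharose. Ki was derived assuming inhibitors compete with substrate binding.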

Vero [2] = assay: Relative antiplasmodial activity to cytotoxicity in Plasmodium falciparum TM4/8.2 infected Vero cells; assay type: functional
[3] = biological target: Bifunctional dihydrofolate reductase-thymidylate synthase (Plasmodium falciparum K1, UniProt P13922, C59R/I164L/S108N); assay: Binding affinity towards mutant dihydrofolate reductase (C59R+S108N+I164L DHFR) of Plasmodium falciparum
Chain of Bifunctional dihydrofolate reductase-thymidylate synthase (Plasmodium falciparum K1, UniProt P13922, C59R/I164L/S108N) (P13922 whole entry, looked up, stated change not applied): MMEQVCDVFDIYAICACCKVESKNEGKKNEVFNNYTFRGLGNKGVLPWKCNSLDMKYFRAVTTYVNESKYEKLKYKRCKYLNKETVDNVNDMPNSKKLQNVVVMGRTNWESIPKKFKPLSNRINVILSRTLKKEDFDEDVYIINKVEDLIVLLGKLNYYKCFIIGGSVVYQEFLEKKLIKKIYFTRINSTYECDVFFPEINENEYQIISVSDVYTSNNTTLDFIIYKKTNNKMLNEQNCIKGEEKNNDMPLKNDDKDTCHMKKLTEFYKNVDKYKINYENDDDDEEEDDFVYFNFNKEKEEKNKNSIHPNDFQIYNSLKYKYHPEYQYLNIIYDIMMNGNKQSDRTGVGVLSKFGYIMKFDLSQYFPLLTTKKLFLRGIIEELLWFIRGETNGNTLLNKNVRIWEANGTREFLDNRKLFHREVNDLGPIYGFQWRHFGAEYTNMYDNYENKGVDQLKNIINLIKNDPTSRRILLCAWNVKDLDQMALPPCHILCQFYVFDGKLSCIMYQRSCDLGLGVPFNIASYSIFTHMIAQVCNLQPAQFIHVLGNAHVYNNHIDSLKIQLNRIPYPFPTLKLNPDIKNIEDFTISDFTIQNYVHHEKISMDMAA

Vero [4] = assay: Relative antiplasmodial activity to cytotoxicity in Plasmodium falciparum Csl-2 infected Vero cells; assay type: functional
[5] = biological target: Bifunctional dihydrofolate reductase-thymidylate synthase (Plasmodium falciparum K1, UniProt P13922); assay: Binding affinity towards wild-type dihydrofolate reductase of Plasmodium falciparum.
Chain of Bifunctional dihydrofolate reductase-thymidylate synthase (Plasmodium falciparum K1, UniProt P13922) (P13922 whole entry): as the sequence (P13922 whole entry, looked up, stated change not applied) above

KB [6] = assay: Relative antiplasmodial activity to cytotoxicity in Plasmodium falciparum V1/S infected KB cells; assay type: functional
KB [7] = assay: Relative antiplasmodial activity to cytotoxicity in Plasmodium falciparum TM4/8.2 infected KB cells; assay type: functional
[8] = system: Bifunctional dihydrofolate reductase-thymidylate synthase (Plasmodium falciparum K1), P13922 [UNDEFINED MUTATION]; assay: Ratio of binding affinity for mutant (N51I+C59R+S108N+I164L) to that of wild type dihydrofolate reductase; in short: as §1
Chain of Bifunctional dihydrofolate reductase-thymidylate synthase (Plasmodium falciparum K1), P13922 [UNDEFINED MUTATION] (P13922 whole entry, looked up, stated change not applied): as above

[9] = biological target: Bifunctional dihydrofolate reductase-thymidylate synthase (Plasmodium falciparum K1, UniProt P13922, C59R/I164L/N51I/S108N); assay: Binding affinity towards mutant dihydrofolate reductase (N51I+C59R+S108N+I164L DHFR) of Plasmodium falciparum
Chain of Bifunctional dihydrofolate reductase-thymidylate synthase (Plasmodium falciparum K1, UniProt P13922, C59R/I164L/N51I/S108N) (P13922 whole entry, looked up, stated change not applied): as above

BC [10] = assay: Relative antiplasmodial activity to cytotoxicity in Plasmodium falciparum TM4/8.2 infected BC cells; assay type: functional
Vero [11] = assay: Relative antiplasmodial activity to cytotoxicity in Plasmodium falciparum V1/S infected Vero cells; assay type: functional
[12] = system: Bifunctional dihydrofolate reductase-thymidylate synthase (Plasmodium falciparum K1), P13922 [UNDEFINED MUTATION]; assay: Ratio of binding affinity for mutant (C59R+S108N+I164L) to that of wild type dihydrofolate reductase; in short: as §1
BC [13] = assay: In vitro cytotoxicity against BC cell line.; conditions: Homo sapiens
BC [14] = assay: Relative antiplasmodial activity to cytotoxicity in Plasmodium falciparum Csl-2 infected BC cells; assay type: functional
[15] = biological target: Bifunctional dihydrofolate reductase-thymidylate synthase (Plasmodium falciparum K1, UniProt P13922, C59R/N51I/S108N); assay: Binding affinity towards mutant dihydrofolate reductase (N51I+C59R+S108N DHFR) of Plasmodium falciparum
Chain of Bifunctional dihydrofolate reductase-thymidylate synthase (Plasmodium falciparum K1, UniProt P13922, C59R/N51I/S108N) (P13922 whole entry, looked up, stated change not applied): as above

KB [16] = assay: Relative antiplasmodial activity to cytotoxicity in Plasmodium falciparum Csl-2 infected KB cells; assay type: functional
KB [17] = assay: In vitro cytotoxicity against Plasmodium falciparum infected KB cell line; assay type: functional, cell-based; conditions: Homo sapiens
In short: (§2)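 Cytotoxicity (IC50, μM) run against three mammalian lines: Vero (African green monkey kidney fibroblasts), KB (human epidermoid carcinoma) and BC (human breast cancer). Testing followed the Skehan et al. protocol.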

[18] = system: Bifunctional dihydrofolate reductase-thymidylate synthase (Plasmodium falciparum K1), P13922 [UNDEFINED MUTATION]; assay: Ratio of binding affinity for mutant (A16V+S108T) to that of wild type dihydrofolate reductase; in short: as §1
Vero [19] = assay: In vitro cytotoxicity against Plasmodium falciparum infected vero cell line.; assay type: functional, cell-based; conditions: Chlorocebus sabaeus; in short: as §2
[20] = biological target: Bifunctional dihydrofolate reductase-thymidylate synthase (Plasmodium falciparum K1, UniProt P13922, A16V/S108T); assay: Binding affinity towards mutant dihydrofolate reductase (A16V+S108T DHFR) of Plasmodium falciparum.
Chain of Bifunctional dihydrofolate reductase-thymidylate synthase (Plasmodium falciparum K1, UniProt P13922, A16V/S108T) (P13922 whole entry, looked up, stated change not applied): as above

Chain of Bifunctional dihydrofolate reductase-thymidylate synthase (Plasmodium falciparum K1) (P13922 whole entry, looked up): as the sequence (P13922 whole entry, looked up, stated change not applied) above

Structure (SMILES)	Ratio [1]	Safety ratio (Vero [2])	Ki [3]	Safety ratio (Vero [4])	Ki [5]	Safety ratio (KB [6])	Safety ratio (KB [7])	Ratio [8]	Ki [9]	Safety ratio (BC [10])	Safety ratio (Vero [11])	Ratio [12]	IC50 (BC [13])	Safety ratio (BC [14])	Ki [15]	Safety ratio (KB [16])	IC50 (KB [17])	Ratio [18]	IC50 (Vero [19])	Ki [20]
COc1ccc(CCCc2nc(N)nc(N)c2-c2cccc(Cl)c2)cc1	0.6	7.3	2.9 nM	1.1	2.2 nM	3.2	36.6	0.9	2 nM	7.3	0.6	1.3	3000 nM	1.1	1.3 nM	5.6	–	–	–	–
Nc1nc(N)c(-c2cccc(Cl)c2)c(CCOCCCOc2ccccc2)n1	1.7	42.9	1.3 nM	5.2	0.4 nM	1.4	18.3	4.2	1.7 nM	14	3.3	3.2	4900 nM	1.7	0.7 nM	2.2	6400 nM	–	–	–
CCc1nc(N)nc(N)c1-c1ccc(C)cc1	17.2	–	88 nM	–	0.4 nM	–	–	710	284 nM	–	–	220	–	–	6.9 nM	–	–	–	–	–
COC(=O)CCCc1nc(N)nc(N)c1-c1ccccc1	5.5	–	15 nM	–	0.6 nM	–	–	40	24 nM	–	–	25	–	–	3.3 nM	–	–	–	–	–
NC1=NC(c2cccc(Oc3cccc(C(F)(F)F)c3)c2)N(c2cccc(Cl)c2)C(N)=N1 (stereo not drawn)	0.7	9.4	0.6 nM	8.8	–	1.9	1.9	1.8	4.8 nM	2	9.4	0.2	6400 nM	1.9	2 nM	1.8	6000 nM	2.4	30000 nM	6.5 nM
NC1=NC(c2cccc(Oc3ccc(Cl)cc3)c2)N(c2ccc(Cl)cc2)C(N)=N1 (stereo not drawn)	61.1	11.1	151 nM	7.8	–	1.1	1.4	86.4	121 nM	2.5	8.2	108	7000 nM	1.8	85.5 nM	1	4000 nM	5.4	31000 nM	7.5 nM
CCc1nc(N)nc(N)c1-c1ccc(Cl)c(Cl)c1 [ETOPRINE]	3.1	–	41 nM	–	1 nM	–	–	53	53 nM	–	–	41	–	–	3.1 nM	–	–	–	–	–
CCCCCCC1(C)N=C(N)N=C(N)N1c1cccc(Cl)c1 (stereo not drawn)	2.3	3833	12.1 nM	469	–	1.3	66.7	6.58	15.9 nM	36.7	71.9	5	2200 nM	4.5	5.5 nM	8.2	4000 nM	41.9	230000 nM	101 nM
NC1=NC(c2cccc(Oc3cc(Cl)cc(Cl)c3)c2)N(c2cccc(Cl)c2)C(N)=N1 (stereo not drawn)	0.6	5.1	0.6 nM	7.2	–	1.5	1.1	1.5	2.7 nM	1.8	7.2	0.3	10000 nM	2.6	1 nM	1.5	6000 nM	2.6	28000 nM	4.7 nM
NC1=NC(c2cccc(OCCCOc3cc(Cl)c(Cl)cc3Cl)c2)N(c2cccc(Cl)c2)C(N)=N1 (stereo not drawn)	0.5	6	2.2 nM	3.5	–	0.8	2.3	1.1	4.5 nM	3.3	2.1	0.6	10000 nM	1.9	2 nM	1.3	7000 nM	0.7	18000 nM	2.6 nM
NC1=NC(c2cccc(Oc3ccccc3)c2)N(c2cccc(Cl)c2)C(N)=N1 (stereo not drawn)	2.3	>22.7	3 nM	>14.7	–	1.1	1.8	5.3	5.8 nM	3.8	>13.9	2.7	8400 nM	2.5	2.5 nM	1.2	4000 nM	2.3	> 50000 nM	2.5 nM
COC(=O)CCCc1nc(N)nc(N)c1-c1ccc(Cl)cc1	97.7	–	145 nM	–	0.3 nM	–	–	1200	360 nM	–	–	483	–	–	29.3 nM	–	–	–	–	–
Nc1nc(N)c(-c2ccc(Cl)cc2)c(CCCc2ccccc2)n1	21.6	–	63 nM	–	0.7 nM	–	–	243	170 nM	–	–	90	–	–	15.1 nM	–	–	–	–	–
NC1=NC(c2cccc(Oc3ccc(Cl)cc3)c2)N(c2cccc(Cl)c2)C(N)=N1 (stereo not drawn)	1.5	7.9	5.1 nM	10	–	2.2	1.8	6.1	8 nM	2.6	9.7	3.9	10000 nM	3.2	1.9 nM	2.3	7000 nM	2.7	31000 nM	3.5 nM
Cc1nc(N)nc(N)c1-c1cccc(Cl)c1	3.4	–	9.8 nM	–	1.9 nM	–	–	7.4	14 nM	–	–	5.2	–	–	6.5 nM	–	–	–	–	–
NC1=NC(c2cccc(OCc3ccccc3)c2)N(c2cccc(Cl)c2)C(N)=N1 (stereo not drawn)	1.4	>12.5	3.6 nM	>6.7	–	1	2	3.3	7.7 nM	5.5	>6.1	1.6	22000 nM	2.9	3.2 nM	1.1	8000 nM	1.4	> 50000 nM	3.2 nM
COC(=O)CCCc1nc(N)nc(N)c1-c1cccc(Cl)c1	1.5	–	1.8 nM	–	0.5 nM	–	–	5.4	2.7 nM	–	–	3.6	–	–	0.77 nM	–	–	–	–	–
CCc1nc(N)nc(N)c1-c1ccc2c(c1)OCO2	7.5	–	121 nM	–	1.1 nM	–	–	244	269 nM	–	–	110	–	–	8.3 nM	–	–	–	–	–
CCCCCCc1nc(N)nc(N)c1-c1ccccc1	–	917	0.7 nM	18.3	0.3 nM	17.7	1883	–	1.4 nM	4467	8.6	–	–	89.3	0.4 nM	37.7	–	–	–	–
